# How the values were obtained:
# Assay type in all cases: functional
# HOP-62 = assay: Growth inhibition of human HOP62 cells after 48 hrs by SRB assay; conditions: HOP-62, 48 h
# How it was run: (§1)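 NCI-60 panel protocol with adherent lines. Cells were seeded at 5,000–40,000 cells/well, depending on doubling time, and pre-incubated 24 h at 37 °C, 5% CO₂. Time-zero plates were TCA-fixed at drug addition. Drugs were dissolved in DMSO and exposed for 48 h. Cells were fixed with cold TCA (final 10%) for 60 min at 4 °C, stained with 0.4% SRB in 1% acetic acid for 10 min, solubilized with 10 mM trizma base, and read at A515.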
# OVCAR-3 = assay: Growth inhibition of human OVCAR-3 cells after 48 hrs by SRB assay; conditions: OVCAR-3, 48 h; how it was run: as §1
# HCT-15 = assay: Growth inhibition of human HCT15 cells after 48 hrs by SRB assay; conditions: HCT-15, 48 h; how it was run: as §1
# [1] = Growth inhibition of human Hs 578T cells after 48 hrs by SRB assay; how it was run: as §1
# HCT-116 = assay: Growth inhibition of human HCT116 cells after 48 hrs by SRB assay; conditions: HCT-116, 48 h; how it was run: as §1
# BT-549 = assay: Growth inhibition of human BT549 cells after 48 hrs by SRB assay; conditions: BT-549, 48 h; how it was run: as §1
# SF-268 = assay: Growth inhibition of human SF268 cells after 48 hrs by SRB assay; conditions: SF-268, 48 h; how it was run: as §1
# A498 = assay: Growth inhibition of human A498 cells after 48 hrs by SRB assay; conditions: A498, 48 h; how it was run: as §1
# Malme-3M = assay: Growth inhibition of human MALME-3M cells after 48 hrs by SRB assay; how it was run: as §1
# SF-295 = assay: Growth inhibition of human SF295 cells after 48 hrs by SRB assay; conditions: SF-295, 48 h; how it was run: as §1
# OVCAR-5 = assay: Growth inhibition of human OVCAR5 cells after 48 hrs by SRB assay; conditions: OVCAR-5, 48 h; how it was run: as §1
# NCI-H322M = assay: Growth inhibition of human NCI-H322M cells after 48 hrs by SRB assay; how it was run: as §1
# CAKI-1 = assay: Growth inhibition of human Caki1 cells after 48 hrs by SRB assay; conditions: CAKI-1, 48 h; how it was run: as §1
# A549 = assay: Growth inhibition of human A549 cells after 48 hrs by SRB assay; conditions: A549, 48 h; how it was run: as §1
# SK-MEL-28 = assay: Growth inhibition of human SK-MEL-28 cells after 48 hrs by SRB assay; conditions: SK-MEL-28, 48 h; how it was run: as §1
# MCF7 = assay: Growth inhibition of human MCF7 cells after 48 hrs by SRB assay; conditions: MCF7, 48 h; how it was run: as §1
# NCI-H522 = assay: Growth inhibition of human NCI-H522 cells after 48 hrs by SRB assay; conditions: NCI-H522, 48 h; how it was run: as §1
# NCI-H226 = assay: Growth inhibition of human NCI-H226 cells after 48 hrs by SRB assay; conditions: NCI-H226, 48 h; how it was run: as §1
# LOX IMVI = assay: Growth inhibition of human LOXIMVI cells after 48 hrs by SRB assay; how it was run: as §1
# HOP-92 = assay: Growth inhibition of human HOP92 cells after 48 hrs by SRB assay; conditions: HOP-92, 48 h; how it was run: as §1
# OVCAR-4 = assay: Growth inhibition of human OVCAR4 cells after 48 hrs by SRB assay; conditions: OVCAR-4, 48 h; how it was run: as §1
# NCI/ADR-RES = assay: Growth inhibition of human NCI/ADR-RES cells after 48 hrs by SRB assay; how it was run: as §1
# PC-3 = assay: Growth inhibition of human PC3 cells after 48 hrs by SRB assay; conditions: PC-3, 48 h; how it was run: as §1
# MDA-MB-231 = assay: Growth inhibition of human MDA-MB-231 cells after 48 hrs by SRB assay; conditions: MDA-MB-231, 48 h; how it was run: as §1
# SK-OV-3 = assay: Growth inhibition of human SKOV3 cells after 48 hrs by SRB assay; conditions: SK-OV-3, 48 h; how it was run: as §1
# SF-539 = assay: Growth inhibition of human SF539 cells after 48 hrs by SRB assay; conditions: SF-539, 48 h; how it was run: as §1
# MDA-MB-435 = assay: Growth inhibition of human MDA-MB-435 cells after 48 hrs by SRB assay; conditions: MDA-MB-435, 48 h; how it was run: as §1
# DU-145 = assay: Growth inhibition of human DU145 cells after 48 hrs by SRB assay; conditions: DU-145, 48 h; how it was run: as §1
# HT-29 = assay: Growth inhibition of human HT-29 cells after 48 hrs by SRB assay; conditions: HT-29, 48 h; how it was run: as §1
# [2] = read-out: LC50 (the source's name)
structure (smiles),measurement,setting,value
COc1ccc(C2CC(c3nc4ccccc4[nH]3)=NN2c2ccccc2)cc1OC (configuration not stated),GI50,HOP-62,19.9 µM
same,TGI,HOP-62,> 100 µM
same,CC50,HOP-62; [2],> 100 µM
same,GI50,OVCAR-3,4.17 µM
same,TGI,OVCAR-3,18.9 µM
same,CC50,OVCAR-3; [2],62.2 µM
same,GI50,HCT-15,4.1 µM
same,TGI,HCT-15,20.5 µM
same,CC50,HCT-15; [2],70.9 µM
same,GI50,[1],6.18 µM
same,TGI,[1],41.2 µM
same,CC50,[1]; [2],> 100 µM
same,GI50,HCT-116,3.94 µM
same,TGI,HCT-116,16.5 µM
same,CC50,HCT-116; [2],49.8 µM
same,GI50,BT-549,10.3 µM
same,TGI,BT-549,69 µM
same,CC50,BT-549; [2],> 100 µM
same,GI50,SF-268,21.3 µM
same,TGI,SF-268,> 100 µM
same,CC50,SF-268; [2],> 100 µM
same,GI50,A498,5.14 µM
same,TGI,A498,58.1 µM
same,CC50,A498; [2],> 100 µM
same,GI50,Malme-3M,7.47 µM
same,TGI,Malme-3M,92.7 µM
same,CC50,Malme-3M; [2],> 100 µM
same,GI50,SF-295,5.98 µM
same,TGI,SF-295,51.4 µM
same,CC50,SF-295; [2],> 100 µM
same,GI50,OVCAR-5,26.7 µM
same,TGI,OVCAR-5,> 100 µM
same,CC50,OVCAR-5; [2],> 100 µM
same,GI50,NCI-H322M,21.3 µM
same,TGI,NCI-H322M,> 100 µM
same,CC50,NCI-H322M; [2],> 100 µM
same,GI50,CAKI-1,3.6 µM
same,TGI,CAKI-1,24.7 µM
same,CC50,CAKI-1; [2],> 100 µM
same,GI50,A549,17.1 µM
same,TGI,A549,> 100 µM
same,CC50,A549; [2],> 100 µM
same,GI50,SK-MEL-28,13.1 µM
same,TGI,SK-MEL-28,39 µM
same,CC50,SK-MEL-28; [2],> 100 µM
same,GI50,MCF7,2.41 µM
same,TGI,MCF7,15.3 µM
same,CC50,MCF7; [2],54.2 µM
same,GI50,NCI-H522,5.46 µM
same,TGI,NCI-H522,34.8 µM
same,CC50,NCI-H522; [2],> 100 µM
same,GI50,NCI-H226,15.3 µM
same,TGI,NCI-H226,> 100 µM
same,CC50,NCI-H226; [2],> 100 µM
same,GI50,LOX IMVI,5.1 µM
same,TGI,LOX IMVI,21.7 µM
same,CC50,LOX IMVI; [2],62.9 µM
same,GI50,HOP-92,3.89 µM
same,TGI,HOP-92,> 100 µM
same,CC50,HOP-92; [2],> 100 µM
same,GI50,OVCAR-4,9.31 µM
same,TGI,OVCAR-4,> 100 µM
same,CC50,OVCAR-4; [2],> 100 µM
same,GI50,NCI/ADR-RES,19 µM
same,TGI,NCI/ADR-RES,94.5 µM
same,CC50,NCI/ADR-RES; [2],> 100 µM
same,GI50,PC-3,6.27 µM
same,TGI,PC-3,49 µM
same,CC50,PC-3; [2],> 100 µM
same,GI50,MDA-MB-231,7.19 µM
same,TGI,MDA-MB-231,91.5 µM
same,CC50,MDA-MB-231; [2],> 100 µM
same,GI50,SK-OV-3,33.1 µM
same,TGI,SK-OV-3,> 100 µM
same,CC50,SK-OV-3; [2],> 100 µM
same,GI50,SF-539,15 µM
same,TGI,SF-539,38.6 µM
same,CC50,SF-539; [2],99.5 µM
same,GI50,MDA-MB-435,4.15 µM
same,TGI,MDA-MB-435,> 100 µM
same,CC50,MDA-MB-435; [2],> 100 µM
same,GI50,DU-145,33.1 µM
same,TGI,DU-145,> 100 µM
same,CC50,DU-145; [2],> 100 µM
same,GI50,HT-29,9.91 µM
same,TGI,HT-29,24.7 µM
same,CC50,HT-29; [2],61.4 µM

# From ChEMBL document CHEMBL1154686, “Pyrazoline bearing benzimidazoles: search for anticancer agent” (2010)
